{"data": "Experimental data collected from several papers", "target": "Macrophage-stimulating protein receptor (MST1R, Homo sapiens, UniProt Q04912)"}
{"Structure (SMILES)": "O=C(NCc1ncc(C(F)(F)F)cc1Cl)c1ccc2c(c1)C1(CCS(=O)(=O)CC1)[C@H](C1CC1)N2S(=O)(=O)c1ccc(F)cc1", "read-out": "cell-free assay", "method": "competition with immobilised ligand", "concentration": "1 µM", "measurement": "remaining binding", "result": "99%"}
{"Structure (SMILES)": "CCN(CC)CCNC(=O)c1c(C)[nH]c(/C=C2\\C(=O)Nc3ccc(F)cc32)c1C", "read-out": "enzyme activity", "action": "inhibitor", "concentration": "0.1 µM", "measurement": "remaining activity", "result": "97%"}
{"Structure (SMILES)": "O=c1nc(-c2ccccn2)sc2ccccc12", "read-out": "cell-free assay", "method": "competition with immobilised ligand", "concentration": "1 µM", "measurement": "remaining binding", "result": "100%"}
{"Structure (SMILES)": "O=C1Nc2ccc(Cl)cc2C1=Cc1cc(Cl)c(O)c(Cl)c1", "read-out": "cell-free assay", "concentration": "0.5 µM", "measurement": "remaining signal", "result": "94.8%"}
{"Structure (SMILES)": "CC1=C(C#N)[C@@H](c2ccc3[nH]nc(C)c3c2)C(C#N)=C(c2ccc(Cl)cc2)N1", "read-out": "cell-free assay", "method": "competition with immobilised ligand", "concentration": "1 µM", "measurement": "remaining binding", "result": "70.2%"}
{"Structure (SMILES)": "CCCOc1ccc(OC)c(F)c1C(=O)c1ccc(C(=O)N[C@@H]2CNC[C@H]2NC(=O)c2ccc3[nH]ncc3c2)cc1", "read-out": "enzyme activity", "action": "inhibitor", "concentration": "10 µM", "measurement": "remaining activity", "result": "64%"}
{"Structure (SMILES)": "CN1CC(Oc2cnc(C#N)cc2-c2ccn3nc(NC(=O)C4CC4)cc3c2)C1", "read-out": "enzyme activity", "action": "inhibitor", "concentration": "1 µM", "measurement": "inhibition", "result": "5%"}
{"Structure (SMILES)": "Cc1ccc(C(=O)NCc2ccsc2)cc1C#Cc1cn(C(C)C)c2ncnc(N)c12", "read-out": "enzyme activity", "action": "inhibitor", "concentration": "1 µM", "measurement": "activity vs control", "result": "80%"}
{"Structure (SMILES)": "O=C(Nc1ccc(Oc2ccc(F)cc2)cc1)N1CCc2ncccc2[C@H]1c1ccc(F)cc1", "read-out": "cell-free assay", "method": "competition with immobilised ligand", "concentration": "1 µM", "measurement": "remaining binding", "result": "98%"}
{"Structure (SMILES)": "COc1cc(Cl)c(C(=O)N[C@@H](CN[C@H]2CC[C@@H](N)CC2)Cc2ccc(C#N)cc2)cc1-c1ccc(CN[C@H](C)c2ccc(C)cc2)o1", "read-out": "enzyme activity", "action": "inhibitor", "concentration": "1 µM", "measurement": "remaining activity", "result": "92%"}
{"Structure (SMILES)": "COc1cc(-c2cn(C3CCc4ccccc4N(CC(F)(F)F)C3=O)nn2)ccc1-n1ccc(C)n1 (stereo not shown)", "read-out": "cell-free assay", "method": "competition with immobilised ligand", "concentration": "1 µM", "measurement": "remaining binding", "result": "96%"}
{"Structure (SMILES)": "CCN(CC)CCNC(=O)c1c(C)[nH]c(/C=C2\\C(=O)Nc3ccc(F)cc32)c1C", "read-out": "cell-free assay", "concentration": "10 µM", "measurement": "inhibition", "result": "-1%"}
{"Structure (SMILES)": "CCCS(=O)(=O)Nc1ccc(F)c(C(=O)c2c[nH]c3ncc(-c4ccc(Cl)cc4)cc23)c1F", "read-out": "enzyme activity", "action": "inhibitor", "concentration": "1 µM", "measurement": "inhibition", "result": "< 10%"}
{"Structure (SMILES)": "CC(=O)c1c(NS(C)(=O)=O)c2cc(-c3ccc(Cl)cc3)c(-c3ccc(Cl)cc3Cl)nc2n(C)c1=O", "read-out": "cell-free assay", "method": "competition with immobilised ligand", "concentration": "1 µM", "measurement": "remaining binding", "result": "88%"}
{"Structure (SMILES)": "COc1cc2c(Nc3ccc(Br)cc3F)ncnc2cc1OCC1CCN(C)CC1", "read-out": "cell-free assay", "concentration": "0.5 µM", "measurement": "remaining signal", "result": "93.6%"}
{"Structure (SMILES)": "Cc1[nH]c(/C=C2\\C(=O)Nc3ccc(F)cc32)c(C)c1C(=O)N[C@H]1CCN(C(=O)N(C)C)C1", "read-out": "enzyme activity", "action": "inhibitor", "concentration": "1 µM", "measurement": "remaining activity", "result": "96%"}
{"Structure (SMILES)": "Cc1cc(NC(=O)c2cccc3cc(-c4cccc5[nH]nc(N)c45)ccc23)ccc1F", "read-out": "enzyme activity", "action": "inhibitor", "concentration": "0.1 µM", "measurement": "activity vs control", "result": "110%"}
{"Structure (SMILES)": "CC(C)(C)c1nc2c(s1)c1nc(N)ncc1c1ccc(NS(=O)(=O)c3c(F)cccc3F)c(F)c12", "read-out": "enzyme activity", "action": "inhibitor", "method": "radiometric", "concentration": "1 µM", "measurement": "remaining activity", "result": "116%"}
{"Structure (SMILES)": "CNC(=O)c1cc(Oc2ccc(NC(=O)Nc3ccc(Cl)c(C(F)(F)F)c3)cc2)ccn1", "read-out": "cell-free assay", "concentration": "0.3 µM", "measurement": "inhibition", "result": "-10%"}
{"Structure (SMILES)": "CNCc1ccccc1-c1csc([C@@H](C)Nc2nc(C)nc3cc(OC)c(OC)cc23)c1", "read-out": "cell-free assay", "method": "competition with immobilised ligand", "concentration": "1 µM", "measurement": "remaining binding", "result": "100%"}
{"Structure (SMILES)": "C=CC(=O)Nc1cc(Nc2nccc(Nc3cc(Cl)c(F)cc3C(C)(C)O)n2)c(OC)cc1N1CC[C@@H](N(C)C)C1", "read-out": "enzyme activity", "action": "inhibitor", "concentration": "1 µM", "measurement": "inhibition", "result": "8%"}
{"Structure (SMILES)": "COc1cc2ncnc(Nc3ccc(Oc4ccccc4)cc3C)c2cc1OC", "read-out": "enzyme activity", "action": "inhibitor", "concentration": "1 µM", "measurement": "inhibition", "result": "-3%"}
{"Structure (SMILES)": "CCN(CC)c1ccc(C2=NNC(=O)CC2C)cc1[N+](=O)[O-] (stereo not shown)", "read-out": "enzyme activity", "action": "inhibitor", "concentration": "10 µM", "measurement": "remaining activity", "result": "106%"}
{"Structure (SMILES)": "Cc1sc(C(=O)NC2COC2)cc1-n1cc(NC(=O)Nc2c(F)cccc2Cl)cn1", "read-out": "enzyme activity", "action": "inhibitor", "concentration": "10 µM", "measurement": "remaining activity", "result": "96.9%"}
{"Structure (SMILES)": "O=C1NC(=O)c2cc(Nc3ccc(F)cc3)c(Nc3ccc(F)cc3)cc21", "read-out": "cell-free assay", "concentration": "0.5 µM", "measurement": "remaining signal", "result": "100%"}
{"Structure (SMILES)": "Cc1ccc(Nc2nccc(N(C)c3ccc4c(C)n(C)nc4c3)n2)cc1S(N)(=O)=O", "read-out": "cell-free assay", "concentration": "10 µM", "measurement": "inhibition", "result": "-4%"}
{"Structure (SMILES)": "Cc1noc([C@H]2C[C@@H](c3ccc(C(F)(F)F)cc3)CN(C(=O)N3CCS(=O)(=O)C3)C2)n1", "read-out": "cell-free assay", "method": "competition with immobilised ligand", "concentration": "1 µM", "measurement": "remaining binding", "result": "100%"}
{"Structure (SMILES)": "c1ccc(CNc2nc(N3CCOc4ccccc43)nc3c2CCCC3)cc1", "read-out": "target engagement in cells", "action": "inhibitor", "method": "chemoproteomics", "concentration": "20 mM", "measurement": "inhibition", "result": "-10.5%"}
